Source: ChEMBL document CHEMBL1255525, “Fluorinated 2'-hydroxychalcones as garcinol analogs with enhanced antioxidant and anticancer activities” (Bioorg Med Chem Lett, 2010)

What was measured:
[1] = Antioxidant activity against superoxide dismutase like activity after 15 mins by NBT spectrometric assay; format: functional
How it was run: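 Superoxide-scavenging (SOD-like) activity by NBT method, run in triplicate. Mix of 2.1 ml 0.2 M Tris buffer and 1 ml NBT with test solution, held on ice 15 min. KO₂ (1.5 ml) then added with stirring. Absorbance at 560 nm read every 30 s over 5 min. Ascorbic acid as standard.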

BXPC-3 = experiment: Cytotoxicity against human BxPC3 cells expressing COX2 after 24 hrs by MTT assay; format: functional, cell-based; conditions: BXPC-3, 24 h
How it was run: (§1)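 Cells grown at 37 °C, 5% CO₂, with penicillin (50 U/ml), streptomycin and 10% fetal calf serum; lines STR-authenticated. 3 × 10³ cells seeded per well. Compounds in DMSO added 24 h after seeding. Eight replicate wells per treatment; experiments repeated at least three times. End-point: MTT 0.5 mg/ml, 2 h at 37 °C, then DMSO 30 min at room temperature; absorbance read.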

BT-20 = experiment: Cytotoxicity against human estrogen receptor-deficient BT20 cells after 24 hrs by MTT assay; format: functional, cell-based; conditions: BT-20, 24 h; how it was run: as §1
[2] = Lipophilicity, log P of the compound; format: physicochemical; conditions: octanol/water

Row | SMILES | IC50 [1] [µM] | logP [2] | IC50 (BXPC-3) [µM] | IC50 (BT-20) [µM]
1 | O=C(/C=C/c1ccc(F)c(F)c1)c1ccccc1O | 5.68 | 3.51 | 26.7 | 32.8
2 | O=C(/C=C/c1ccc(O)cc1O)c1ccccc1O | 6.07 | 2.42 | 68.6 | 52.9
3 | O=C(/C=C/c1ccc(O)c(O)c1O)c1ccccc1O | 13.7 | 2.03 | 213 | 61.7
4 | O=C(/C=C/c1ccc(F)c(F)c1F)c1ccccc1O | 7.31 | 3.67 | 34.7 | 56.6
5 | O=C(/C=C/c1ccc(O)c(O)c1)c1ccccc1O | 9.23 | 2.42 | 78.3 | 63.9
6 | O=C(/C=C/c1ccccc1)c1ccccc1 [CHALCONE] | – | 3.2 | – | –

Continued by falling IC50 [1], values first:

Row | IC50 [1] [µM] | logP [2] | SMILES | IC50 (BXPC-3) [µM] | IC50 (BT-20) [µM]
7 | 5.43 | – | O=C1O[C@H]([C@@H](O)CO)C(O)=C1O [ASCORBIC ACID] | – | –
8 | 5.27 | 3.51 | O=C(/C=C/c1ccc(F)cc1F)c1ccccc1O | 18.7 | 26.4
